Reference: ChEMBL document CHEMBL1177674, “2-acylamino-4,6-diphenylpyridine derivatives as novel GPR54 antagonists with good brain exposure and in vivo efficacy for plasma LH level in male rats” (Bioorg Med Chem, 2010)

What was measured:
[1] = target: T1, KiSS-1 receptor (Homo sapiens, UniProt Q969F8); assay: Displacement of [125I]metastin from human GPR54 receptor expressed in CHO cells; type: cell-based
Procedure, shortened: (§1)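 Membranes came from CHO cells stably expressing human or rat GPR54. They were incubated with 135 pM 125I-metastin (40–54) plus compound for 60 min at 25 °C, in Tris binding buffer pH 7.4 with protease inhibitors and 1 mg/ml BSA. Samples were filtered through PEI-pretreated GF/C filters, buffer-washed, and the bound radioactivity was counted.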

[2] = target: KiSS-1 receptor (Rattus norvegicus, UniProt Q924U1); assay: Displacement of [125I]metastin from rat GPR54 receptor expressed in CHO cells; type: cell-based; procedure, shortened: as §1
[3] = Lipophilicity, log D at pH 7.4; type: physicochemical; details: buffer
[4] = system: Caco-2; assay: Ratio of permeability from basolateral to apical side to apical to basolateral side of human Caco-2 cells; type: ADME, cell-based
Procedure, shortened: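 Caco-2 monolayers were grown to confluence on collagen-coated polycarbonate Transwell membranes. Assay buffer was HBSS with 10 mmol/L HEPES, 15 mmol/L glucose and 1% BSA, pH 7.3–7.5. Compound was dosed apically or basolaterally at 37 °C, 5% CO2. Receivers were sampled at 1 and 2 h and donors at 2 h, in duplicate. A cell-free membrane corrected for nonspecific binding. The B-to-A/A-to-B ratio was derived.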

[5] = system: Rattus norvegicus; assay: Decrease in leutinizing hormone level in castrated Wistar rat plasma at 0.22 mg/kg, iv for 5 times with 10 mins interval measured after 60 mins postdose by radioimmunoassay; type: functional; set-up: scale not given: the % may be the effect or the level left
Procedure, shortened: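 Male Wistar rats, 11 weeks old, were castrated 7 days before testing. Compound was suspended at […] in 20% DMSO-40% PEG400. It was given at 0.22 mg/kg (0.8 ml/kg) via jugular catheter five times at 10 min intervals, for 1.1 mg/kg total. Vehicle served as control; n = 8 per group. Blood was drawn before dosing and at 25–180 min, then aprotinin–EDTA plasma was prepared. Values are means SE of eight.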

[6] = target: T1, KiSS-1 receptor; assay: Antagonist activity at human GPR54 receptor assessed as inhibition of metastin-induced calcium mobilization; type: functional
Procedure, shortened: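 Cells in MEM with 10% dFBS, penicillin and streptomycin, plated at 30,000 cells/well and cultured overnight. Loaded 60 min at 37 °C in Hepes-buffered saline (pH 7.4) containing 0.1% BSA, Fluo-3AM, 1.25 mM probenecid and 0.04% Pluronic F-127. Washed at 37 °C in the same buffer with BSA and probenecid. Ca²⁺ mobilization read on FLIPR.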

Sequence of KiSS-1 receptor (Rattus norvegicus, UniProt Q924U1) (Q924U1 whole entry): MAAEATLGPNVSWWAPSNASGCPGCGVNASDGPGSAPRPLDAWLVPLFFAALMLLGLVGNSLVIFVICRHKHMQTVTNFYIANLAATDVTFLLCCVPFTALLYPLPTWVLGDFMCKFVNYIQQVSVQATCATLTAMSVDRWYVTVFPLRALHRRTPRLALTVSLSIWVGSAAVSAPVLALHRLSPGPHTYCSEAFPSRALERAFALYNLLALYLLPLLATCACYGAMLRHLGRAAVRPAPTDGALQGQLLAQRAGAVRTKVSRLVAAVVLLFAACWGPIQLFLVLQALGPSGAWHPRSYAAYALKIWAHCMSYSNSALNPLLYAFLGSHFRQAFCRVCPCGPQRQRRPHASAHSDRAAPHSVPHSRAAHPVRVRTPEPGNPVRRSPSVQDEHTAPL
T1 sequence (Q969F8 whole entry): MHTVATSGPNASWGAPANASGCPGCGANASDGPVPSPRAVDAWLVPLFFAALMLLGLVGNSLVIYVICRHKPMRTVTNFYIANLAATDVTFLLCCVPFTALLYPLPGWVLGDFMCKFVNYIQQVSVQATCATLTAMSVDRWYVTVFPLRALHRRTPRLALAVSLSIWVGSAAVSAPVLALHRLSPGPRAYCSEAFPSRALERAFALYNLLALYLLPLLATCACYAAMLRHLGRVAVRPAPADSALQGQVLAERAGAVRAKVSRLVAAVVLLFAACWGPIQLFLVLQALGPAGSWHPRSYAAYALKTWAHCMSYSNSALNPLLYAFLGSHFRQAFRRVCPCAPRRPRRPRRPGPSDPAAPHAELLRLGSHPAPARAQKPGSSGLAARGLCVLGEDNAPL

For `CNCCC(=O)Nc1cccc(-c2cc(-c3ccc(F)cc3O)nc(NC(=O)c3ccco3)c2C#N)c1`, the IC50 [1] was 4.6 nM, the IC50 [2] was 20 nM and the logD [3] was 2.13.
Compound `CCN1CCN(c2cccc(-c3cc(-c4ccc(F)cc4O)nc(NC(=O)c4ccco4)c3C#N)c2)CC1` has an IC50 [1] of 11 nM, a Ratio [4] of 1 and an IC50 [2] of 47 nM. For the same compound, the logD [3] was 4.1.
`N#Cc1c(-c2cccc(NC(=O)C[C@@H]3CCCN3)c2)cc(-c2ccc(F)cc2O)nc1NC(=O)c1ccco1` showed an IC50 [1] of 7.9 nM, an IC50 [2] of 26 nM and a logD [3] of 2.29.
`CCN(CC)C(C)CC(=O)Nc1cccc(-c2cc(-c3ccc(F)cc3O)nc(NC(=O)c3ccco3)c2C#N)c1` (racemic) showed an IC50 [1] of 17 nM.
Work on `N#Cc1c(-c2cccc(NC(=O)CC3CCCCN3)c2)cc(-c2ccc(F)cc2O)nc1NC(=O)c1ccco1` (racemic) yielded an IC50 [1] of 14 nM.
Work on `CN1CCN(Cc2cccc(-c3cc(-c4ccc(F)cc4O)nc(NC(=O)c4ccco4)c3C#N)c2)CC1` yielded an IC50 [1] of 18 nM.
`N#Cc1c(-c2cccc(NC(=O)CN)c2)cc(-c2ccc(F)cc2O)nc1NC(=O)c1ccco1` gave an IC50 [1] of 4.1 nM.
Work on `CN1CCC[C@H]1CC(=O)Nc1cccc(-c2cc(-c3ccc(F)cc3O)nc(NC(=O)c3ccco3)c2C#N)c1` yielded an IC50 [1] of 18 nM.
In the case of `CCN(C)CCC(=O)Nc1cccc(-c2cc(-c3ccc(F)cc3O)nc(NC(=O)c3ccco3)c2C#N)c1`, the IC50 [1] is reported as 10 nM.
In the case of `CN(C)CCNC(=O)c1cccc(-c2cc(-c3ccc(F)cc3O)nc(NC(=O)c3ccco3)c2C#N)c1`, the IC50 [1] is reported as 20 nM.
`N#Cc1c(-c2cccc(NC(=O)CN3CCCC3)c2)cc(-c2ccc(F)cc2O)nc1NC(=O)c1ccco1` showed an IC50 [1] of 15 nM.
For `CNCC(=O)Nc1cccc(-c2cc(-c3ccc(F)cc3O)nc(NC(=O)c3ccco3)c2C#N)c1`, the IC50 [1] was 8.4 nM, the IC50 [2] was 26 nM and the logD [3] was 2.66.
Work on `CCN(CC)CC(=O)Nc1cccc(-c2cc(-c3ccc(F)cc3O)nc(NC(=O)c3ccco3)c2C#N)c1` yielded an IC50 [1] of 30 nM.
With `CCNC(CC)CC(=O)Nc1cccc(-c2cc(-c3ccc(F)cc3O)nc(NC(=O)c3ccco3)c2C#N)c1` (racemic) the IC50 [1] was 8 nM.
For `CC(CC(=O)Nc1cccc(-c2cc(-c3ccc(F)cc3O)nc(NC(=O)c3ccco3)c2C#N)c1)N(C)C` (racemic), the IC50 [1] was 18 nM.
In the case of `CN(C)CC(=O)Nc1cccc(-c2cc(-c3ccc(F)cc3O)nc(NC(=O)c3ccco3)c2C#N)c1`, the IC50 [1] is reported as 12 nM, the Ratio [4] is reported as 1.4 and the IC50 [2] is reported as 130 nM. The logD [3] was 3.31.
In the case of `CN(C)CC(=O)Nc1cccc(-c2cc(-c3ccccc3O)nc(NC(=O)c3cccs3)c2C#N)c1`, the IC50 [1] is reported as 180 nM, the Ratio [4] is reported as 1 and the logD [3] is reported as 3.07.
`CCN(CC)CCC(=O)Nc1cccc(-c2cc(-c3ccc(F)cc3O)nc(NC(=O)c3ccco3)c2C#N)c1` showed an IC50 [1] of 16 nM.
`N#Cc1c(-c2cccc(CN3CCCNCC3)c2)cc(-c2ccc(F)cc2O)nc1NC(=O)c1ccco1` showed an IC50 [1] of 25 nM.
In the case of `CC(C)NC(C)CC(=O)Nc1cccc(-c2cc(-c3ccc(F)cc3O)nc(NC(=O)c3ccco3)c2C#N)c1` (racemic), the IC50 [1] is reported as 9.7 nM.
Work on `N#Cc1c(-c2cccc(NC(=O)[C@H]3CCCN3)c2)cc(-c2ccc(F)cc2O)nc1NC(=O)c1ccco1` yielded an IC50 [1] of 16 nM.
`CN(C)CCC(=O)Nc1cccc(-c2cc(-c3ccc(F)cc3O)nc(NC(=O)c3ccco3)c2C#N)c1` showed an IC50 [1] of 10 nM, a Ratio [4] of 4.3 and an IC50 [2] of 47 nM. It also gave a logD [3] of 2.95.
Compound `N#Cc1c(-c2cccc(NC(=O)CCN)c2)cc(-c2ccc(F)cc2O)nc1NC(=O)c1cccs1` has a Ratio [4] of 49 and a logD [3] of 2.14.
With `N#Cc1c(-c2cccc(NC(=O)C[C@H]3CCCN3)c2)cc(-c2ccc(F)cc2O)nc1NC(=O)c1ccco1` the IC50 [1] was 10 nM, the IC50 [2] was 38 nM and the logD [3] was 2.13.
With `CN(C)CCN(C)c1cccc(-c2cc(-c3ccc(F)cc3O)nc(NC(=O)c3ccco3)c2C#N)c1` the IC50 [1] was 30 nM.
`CCNC(C)CC(=O)Nc1cccc(-c2cc(-c3ccc(F)cc3O)nc(NC(=O)c3ccco3)c2C#N)c1` (racemic) showed an IC50 [1] of 10 nM.
`CCC(CC(=O)Nc1cccc(-c2cc(-c3ccc(F)cc3O)nc(NC(=O)c3ccco3)c2C#N)c1)N(CC)CC` (racemic) gave an IC50 [1] of 22 nM.
In the case of `N#Cc1c(-c2cccc(CN3CCNCC3)c2)cc(-c2ccc(F)cc2O)nc1NC(=O)c1ccco1`, the IC50 [1] is reported as 9.7 nM.
`CN1CCN(c2cccc(-c3cc(-c4ccc(F)cc4O)nc(NC(=O)c4ccco4)c3C#N)c2)CC1` showed an IC50 [1] of 15 nM.
`N#Cc1c(-c2cccc(N3CCCNCC3)c2)cc(-c2ccc(F)cc2O)nc1NC(=O)c1ccco1` gave an IC50 [1] of 7.3 nM.
Work on `N#Cc1c(-c2cccc(N3CCNCC3)c2)cc(-c2ccc(F)cc2O)nc1NC(=O)c1ccco1` yielded an IC50 [1] of 3.6 nM, a Ratio [4] of 1.2 and an Activity [5] of 32%. For the same compound, the IC50 [2] was 15 nM, the logD [3] was 2.72 and the IC50 [6] was 930 nM.
Work on `CCN1CCN(Cc2cccc(-c3cc(-c4ccc(F)cc4O)nc(NC(=O)c4ccco4)c3C#N)c2)CC1` yielded an IC50 [1] of 20 nM.
